Data reported in ChEMBL document CHEMBL4219223, “Rational design of pyridyl derivatives of vanillin for the treatment of sickle cell disease” (2018).

Tests used:
[1] = molecular target: T1, Hemoglobin HbA (Homo sapiens) (UniProt P69905+P68871); assay: Inhibition of sickle hemoglobin polymerization in human cell free hemoglobin matrix assessed as formation of high oxygen affinity schiff-base adducts incubated for 90 mins by HPLC method relative to control; assay type: protein-complex assay; set-up: scale not given: the % may be the effect or the level left
Erythrocyte [2] = assay: Antisickling activity in human homozygous sickle red blood cells at 0.5 mM incubated for 2 hrs under hypoxic condition relative to control; assay type: functional
In short: (§1)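 Sickle (SS) red cell suspensions at 20% hematocrit, with or without compound (0.5, 1.0, 2.0 mM; DMSO <2% final, also in controls), held in air at 37°C for 1 h, then under 4% O2/96% N2 at 37°C for 2 h. Aliquots fixed in 2% glutaraldehyde without air exposure; sickling scored on bright-field images at 40x. Mean ± SD, three biological replicates.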

[3] = molecular target: T1, Hemoglobin HbA (Homo sapiens); assay: (§2) Induction of R-state stabilization of Hb in human homozygous sickle red blood cells assessed as change in oxygen pressure at which hemolysates are 50% saturated with oxygen at 1 mM incubated under air for 1 hr followed by 2 hrs incubation under hypoxic condition by oxygen equilibrium curve analysis relative to control
In short: (§3)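 SS cells (20% hematocrit) given 0.5–2.0 mM compound, 1 h in air at 37°C, then 2 h hypoxia (4% O2) at 37°C. Cells washed in PBS and lysed hypotonically. About 100 μL clarified lysate placed in 4 ml 0.1 M potassium phosphate, pH 7.0, and read on a Hemox analyzer. ΔP50 = (P50 untreated − P50 treated)/P50 untreated × 100, relative to DMSO controls. Three biological replicates.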

[4] = molecular target: T1, Hemoglobin HbA (Homo sapiens); assay: Inhibition of sickle hemoglobin polymerization in human homozygous sickle red blood cells assessed as formation of high oxygen affinity schiff-base adducts at 2 mM incubated under air for 1 hr followed by 2 hrs incubation under hypoxic condition by HPLC method relative to control; set-up: scale not given: the % may be the effect or the level left
In short: (§4)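 Lysates from SS cells (20% hematocrit) exposed to 0.5, 1.0 or 2.0 mM compound, 1 h air then 2 h 4% O2 at 37°C. Cells washed in PBS and lysed hypotonically. Hb S adduct percentage taken from weak cation-exchange HPLC elution patterns (Poly CAT A column). Mean ± SD of three biological replicates.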

[5] = molecular target: T1, Hemoglobin HbA (Homo sapiens); assay: as §2, with “at 0.5” for “at 1”; in short: as §3
Erythrocyte [6] = assay: Antisickling activity in human homozygous sickle red blood cells incubated for 2 hrs under hypoxic condition; assay type: functional, cell-based; in short: as §1
[7] = molecular target: T1, Hemoglobin HbA (Homo sapiens); assay: Inhibition of sickle hemoglobin polymerization in human homozygous sickle red blood cells assessed as formation of high oxygen affinity schiff-base adducts at 1 mM incubated under air for 1 hr followed by 2 hrs incubation under hypoxic condition by HPLC method relative to control; set-up: scale not given: the % may be the effect or the level left; in short: as §4
[8] = molecular target: T1, Hemoglobin HbA (Homo sapiens); assay: Inhibition of sickle hemoglobin polymerization in human homozygous sickle red blood cells assessed as formation of high oxygen affinity schiff-base adducts at 0.5 mM incubated under air for 1 hr followed by 2 hrs incubation under hypoxic condition by HPLC method relative to control; set-up: scale not given: the % may be the effect or the level left; in short: as §4
[9] = molecular target: T1, Hemoglobin HbA (Homo sapiens); assay: Inhibition of sickle hemoglobin polymerization in human whole blood assessed as formation of high oxygen affinity schiff-base adducts at 2 mM measured up to 24 hrs by HPLC method relative to control; assay type: protein-complex assay; set-up: scale not given: the % may be the effect or the level left
In short: (§5)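 Normal donor whole blood (30% hematocrit) or purified Hb (1.56 mM) incubated with compound (0.5, 1.0, 2.0 mM) at 37°C with shaking at 140 rpm for up to 24 h. Samples taken at 0.5, 1, 2, 4, 8, 12 and 24 h and quenched with cyanoborohydride/borohydride to fix Schiff-base adducts. Adducts quantified by cation-exchange HPLC. Peak read from the %modification-vs-time curve; AUC(0–24) by linear trapezoidal rule.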

Erythrocyte [10] = assay: Antisickling activity in human homozygous sickle red blood cells at 2 mM incubated for 2 hrs under hypoxic condition relative to control; assay type: functional; in short: as §1
[11] = molecular target: T1, Hemoglobin HbA (Homo sapiens); assay: Inhibition of sickle hemoglobin polymerization in human whole blood assessed as formation of high oxygen affinity schiff-base adducts by HPLC method; assay type: protein-complex assay; conditions: TDE = time-dependent effect; in short: as §5
[12] = molecular target: T1, Hemoglobin HbA (Homo sapiens); assay: Induction of R-state stabilization of Hb in human homozygous sickle red blood cells assessed as change in oxygen pressure at which hemolysates are 50% saturated with oxygen incubated under air for 1 hr followed by 2 hrs incubation under hypoxic condition by oxygen equilibrium curve analysis; in short: as §3
Erythrocyte [13] = assay: Antisickling activity in human homozygous sickle red blood cells at 1 mM incubated for 2 hrs under hypoxic condition relative to control; assay type: functional; in short: as §1
[14] = molecular target: T1, Hemoglobin HbA (Homo sapiens); assay: as §2, with “at 2” for “at 1”; in short: as §3
[15] = molecular target: T1, Hemoglobin HbA (Homo sapiens); assay: Inhibition of sickle hemoglobin polymerization in human homozygous sickle red blood cells assessed as formation of high oxygen affinity schiff-base adducts incubated under air for 1 hr followed by 2 hrs incubation under hypoxic condition by HPLC method; in short: as §4
[16] = molecular target: T1, Hemoglobin HbA (Homo sapiens); assay: Inhibition of sickle hemoglobin polymerization in human cell free hemoglobin matrix assessed as formation of high oxygen affinity schiff-base adducts incubated for 60 to 90 mins by HPLC method relative to control; assay type: protein-complex assay; set-up: scale not given: the % may be the effect or the level left
[17] = molecular target: T1, Hemoglobin HbA (Homo sapiens); assay: Inhibition of sickle hemoglobin polymerization in human whole blood assessed as formation of high oxygen affinity schiff-base adducts at 2 mM measured at 2 hrs by HPLC method relative to control; assay type: protein-complex assay; set-up: scale not given: the % may be the effect or the level left; in short: as §5
[18] = molecular target: T1, Hemoglobin HbA (Homo sapiens); assay: Inhibition of sickle hemoglobin polymerization in human whole blood assessed as formation of high oxygen affinity schiff-base adducts at 2 mM measured after 24 hrs by HPLC method relative to control; assay type: protein-complex assay; set-up: scale not given: the % may be the effect or the level left; in short: as §5
[19] = molecular target: T1, Hemoglobin HbA (Homo sapiens); assay: Inhibition of sickle hemoglobin polymerization in human whole blood assessed as formation of high oxygen affinity schiff-base adducts at 2 mM after 2 hrs by HPLC method relative to control; assay type: protein-complex assay; set-up: scale not given: the % may be the effect or the level left; in short: as §5
[20] = molecular target: T1, Hemoglobin HbA (Homo sapiens); assay: Inhibition of sickle hemoglobin polymerization in human whole blood assessed as formation of high oxygen affinity schiff-base adducts at 2 mM measured at 12 hrs by HPLC method relative to control; assay type: protein-complex assay; set-up: scale not given: the % may be the effect or the level left; in short: as §5

T1 sequence (P68871 2-147 partner limits assumed): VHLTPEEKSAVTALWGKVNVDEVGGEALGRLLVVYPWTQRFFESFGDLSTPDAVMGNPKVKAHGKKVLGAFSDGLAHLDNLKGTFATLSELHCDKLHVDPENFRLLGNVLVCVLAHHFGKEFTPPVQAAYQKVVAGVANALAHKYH
T1 sequence (P69905 2-142 limits assumed): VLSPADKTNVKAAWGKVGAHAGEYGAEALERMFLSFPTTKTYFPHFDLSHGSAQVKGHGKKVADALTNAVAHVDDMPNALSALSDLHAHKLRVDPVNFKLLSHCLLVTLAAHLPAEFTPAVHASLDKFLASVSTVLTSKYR

## COc1ccc(C=O)c(OCc2ccccn2)c1
[1]
  Activity: 50%
Erythrocyte [2]
  inhibition at 500 µM: 7.6%
[3]
  Activity: 20.9%
[4]
  Activity: 51.6%
[5]
  Activity: 8.1%
Erythrocyte [6]
  Activity: Dose-dependent effect
[7]
  Activity: 24.8%
[8]
  Activity: 12%
[9]
  Activity: 60%
Erythrocyte [10]
  inhibition at 2000 µM: 51.3%
[11]
  Activity: Tde
[12]
  Activity: Dose-dependent effect
Erythrocyte [13]
  inhibition at 1000 µM: 13.5%
[14]
  Activity: 34.2%
[15]
  Activity: Dose-dependent effect

## COc1ccc(OCc2ccncc2)c(C=O)c1
Erythrocyte [2]
  inhibition at 500 µM: 21.7%
[16]
  Activity: 100%
[17]
  Activity: 50%
[3]
  Activity: 31.5%
[4]
  Activity: 82.5%
[5]
  Activity: 7.9%
[18]
  Activity: 15%
Erythrocyte [6]
  Activity: Dose-dependent effect
[7]
  Activity: 58.7%
[19]
  Activity: 45%
[8]
  Activity: 32.8%
[9]
  Activity: 15%
Erythrocyte [10]
  inhibition at 2000 µM: 85.9%
[11]
  Activity: Tde
[12]
  Activity: Dose-dependent effect
Erythrocyte [13]
  inhibition at 1000 µM: 60.4%
[14]
  Activity: 55.6%
[15]
  Activity: Dose-dependent effect

## COc1ccc(OCc2cccnc2)c(C=O)c1
Erythrocyte [2]
  inhibition at 500 µM: 14.9%
[16]
  Activity: 100%
[17]
  Activity: 50%
[3]
  Activity: 49.2%
[4]
  Activity: 100%
[5]
  Activity: 24.8%
[18]
  Activity: 25%
Erythrocyte [6]
  Activity: Dose-dependent effect
[7]
  Activity: 79%
[19]
  Activity: 50%
[9]
  Activity: 25%
Erythrocyte [10]
  inhibition at 2000 µM: 90.5%
[11]
  Activity: Tde
[12]
  Activity: Dose-dependent effect
Erythrocyte [13]
  inhibition at 1000 µM: 59.5%
[14]
  Activity: 75.8%
[15]
  Activity: Dose-dependent effect

## COc1cc(C=O)ccc1O [VANILLIN]
Erythrocyte [2]
  inhibition at 500 µM: 4.2%
[3]
  Activity: 10.6%
[4]
  Activity: 12%
[5]
  Activity: 1.2%
Erythrocyte [6]
  Activity: Dose-dependent effect
[7]
  Activity: 5.6%
[8]
  Activity: 3.3%
Erythrocyte [10]
  inhibition at 2000 µM: 7.3%
[11]
  Activity: Tde
[12]
  Activity: Dose-dependent effect
Erythrocyte [13]
  inhibition at 1000 µM: 7.3%
[14]
  Activity: 21%
[15]
  Activity: Dose-dependent effect

## COc1ccc(OCc2ccccn2)c(C=O)c1
[20]
  Activity: 50%
Erythrocyte [2]
  inhibition at 500 µM: 24.3%
[16]
  Activity: 100%
[3]
  Activity: 38.1%
[4]
  Activity: 79.5%
[5]
  Activity: 22%
[18]
  Activity: 45%
Erythrocyte [6]
  Activity: Dose-dependent effect
[7]
  Activity: 55.3%
[8]
  Activity: 26.3%
Erythrocyte [10]
  inhibition at 2000 µM: 90.3%
[11]
  Activity: Tde
[12]
  Activity: Dose-dependent effect
Erythrocyte [13]
  inhibition at 1000 µM: 64.8%
[14]
  Activity: 61.4%
[15]
  Activity: Dose-dependent effect
